Holding throughout (assay type): functional
A short description of assay [1]: Cytotoxicity against human breast cancer cells. To be noted: Cancer cell lines. An outline of the steps:
(§1)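 Subpanel values are mean GI50 over the panel's strains of each tumour type: breast 5, colon 6, lung 6 or 7, ovarian 5, stomach 6. […] Cells were grown in RPMI 1640 with 5% FBS at 37 °C under 5% CO2.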

Assay [2] can be described thus: Cytotoxicity against human CNS cancer cells. To be noted: Cancer cell lines.
The nature of assay [3]: Cytotoxicity against human colon cancer cells. To be noted: Cancer cell lines. An outline of the steps: as §1
The nature of assay [4]: Cytotoxicity against human lung cancer cells. The note with it: Cancer cell lines. An outline of the steps: as §1
A short description of assay [5]: Cytotoxicity against human ovarian cancer cells. To be noted: Cancer cell lines. An outline of the steps: as §1
Assay [6] can be described thus: Cytotoxicity against human stomach cancer cells. To be noted: Cancer cell lines. An outline of the steps:
as §1

The subject of the next assay is MKN-28. Kind of assay: Cytotoxicity against human MKN28 cells. The essentials:
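Each line was grown in RPMI 1640 with 5% FBS and penicillin ([…]) at 37 °C under 5% CO2. Cells were plated, attached overnight, and exposed to drug for 48 h. Sulforhodamine B staining was read at 525 nm, with control, test and time-zero absorbances. % growth = 100×(T−T0)/(C−T0), or […] T<T0. GI50 is the concentration giving 50% growth.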

Bounds are passed on as bounds.

`CCCCc1c2[n+](cc3c(OC)c(OC)ccc13)CCc1cc3c(cc1-2)OCO3`: the 50% growth inhibitory concentration (GI50) (commonly the concentration giving 50% growth inhibition) was 6310 nM in assay [1]; 3710 nM in assay [2]; 2510 nM in assay [3]; 1780 nM in assay [4]; 5250 nM in assay [5]; 3900 nM in assay [6]. Also, the GI50 in the assay with MKN-28 was under 2690 nM.

Take `CCCCCCc1c2[n+](cc3c(OC)c(OC)ccc13)CCc1cc3c(cc1-2)OCO3`: the GI50 was 760 nM in assay [1]; 1200 nM in assay [2]; 720 nM in assay [3]; 490 nM in assay [4]; 1170 nM in assay [5]; 760 nM in assay [6]. The GI50 in the assay with MKN-28 was found to be 830 nM.

Consider `COc1cc(Br)c2cc3[n+](c(-c4ccccc4)c2c1OC)CCc1cc2c(cc1-3)OCO2`, for which the GI50 in assay [1] was determined as 1000 nM; in assay [2], 2000 nM; in assay [3], 1550 nM; in assay [4], 2190 nM; in assay [5], 2450 nM; in assay [6], 1910 nM. In addition, the GI50 in the assay with MKN-28 is under 2690 nM.

Regarding `CCCCc1c2c(OC)c(OC)cc(Br)c2cc2[n+]1CCc1cc3c(cc1-2)OCO3`, the GI50 was found to be 520 nM in assay [1]; 1910 nM in assay [2]; 1110 nM in assay [3]; 1540 nM in assay [4]; 1380 nM in assay [5]; 1290 nM in assay [6]. In the assay with MKN-28, the GI50 was under 2690 nM.

Take `CCCCCCc1c2c(OC)c(OC)cc(Br)c2cc2[n+]1CCc1cc3c(cc1-2)OCO3`: the GI50 in assay [1] is 310 nM; in assay [2], 410 nM; in assay [3] it was 440 nM; in assay [4], 410 nM; in assay [5], 480 nM; in assay [6], 340 nM. The compound also came in with a GI50 in the assay on MKN-28 of 410 nM.

Regarding `CCCCCCc1c2[n+](cc3c(OC)c(OC)ccc13)CCc1cc(OC)c(OC)cc1-2` [13-HEXYLPALMATINE], the GI50 was 1050 nM in assay [1]; 2950 nM in assay [2]; 1820 nM in assay [3]; 2140 nM in assay [4]; 2880 nM in assay [5]; 3470 nM in assay [6]. Moreover, in the assay with MKN-28, the GI50 is under 2690 nM.

With `COc1cccc2c1C(=O)c1c(O)c3c(c(O)c1C2=O)C[C@@](O)(C(=O)CO)C[C@@H]3O[C@H]1C[C@H](N)[C@H](O)[C@H](C)O1` [DOXORUBICIN], the GI50 in assay [1] was 1820 nM; in assay [3], 2550 nM; in assay [4] it was 400 nM; in assay [5], 4350 nM; in assay [6] it was 5820 nM.

For `CO[C@@]12[C@H](COC(N)=O)C3=C(C(=O)C(C)=C(N)C3=O)N1C[C@@H]1N[C@@H]12` [MITOMYCIN], the 50% growth inhibitory concentration (GI50) was determined as 34 nM in assay [1]; 180 nM in assay [3]; 23 nM in assay [4]; 120 nM in assay [5]; 100 nM in assay [6].

These data come from ChEMBL document CHEMBL1137805, “In vitro cytotoxicity of the protoberberine-type alkaloids” (2001).
